Data published in ChEMBL document CHEMBL1123394, “Systematic synthesis and biological evaluation of alpha- and beta-D-xylofuranosyl nucleosides of the five naturally occurring bases in nucleic acids and related analogues” (J Med Chem, 1986).
≈ marks a conversion by molar mass, not a printed value.

system: Vero; experiment: Concentration required for microscopically detectable alteration of the normal cell morphology in Vero B cells.; type: functional; settings: Chlorocebus sabaeus
Outline: (§1)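 Host-cell morphology inspected microscopically for detectable alteration, with compounds in growth medium at up to 200 or 400 μg/mL.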

Row | SMILES | MCC [µg/mL]
1 | Nc1ncnc2c1ncn2[C@@H]1O[C@H](CO)[C@@H](O)[C@@H]1O [VIDARABINE] | ≥ 200

system: not listed separately; experiment: Concentration required to reduce protein synthesis in primary rabbit kidney cells usingi [3H2-4,5]leucine incorporation; type: functional; settings: Oryctolagus cuniculus, read-out: ID50 (the source's name)
Outline: (§2)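 Primary rabbit kidney cells with compounds in growth medium at 100, 10, or 1 μg/mL or less. Cell number and incorporation of [3H-methyl]dThd (DNA), [3H-5]Urd (RNA) or [3H2-4,5]leucine (protein) measured. ID50 taken as the dose giving 50% reduction in cell number or in DNA, RNA or protein synthesis.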

Row | SMILES | IC50 [µg/mL]
2 | Nc1ncnc2c1ncn2[C@@H]1O[C@H](CO)[C@@H](O)[C@@H]1O [VIDARABINE] | > 200

system: not listed separately; experiment: Concentration required to reduce RNA synthesis in primary rabbit kidney cells using [3H-5]-Urd incorporation; type: functional; settings: Oryctolagus cuniculus, read-out: ID50 (the source's name); outline: as §2

Row | SMILES | IC50 [µg/mL]
3 | Nc1ncnc2c1ncn2[C@@H]1O[C@H](CO)[C@@H](O)[C@@H]1O [VIDARABINE] | 15 (≈ 56.1 µM)

system: Mus musculus; experiment: Toxicity of compound against mice was determined at a concentration of 100 mg/kg; type: organism-based; set-up: dose 100 mg/kg; settings: in vivo
Outline: (§3)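 Swiss mice (20-24 g) received a single intraperitoneal dose of 100-2,000 mg/kg. Compound was suspended in distilled water containing 0.2 g Tween 80 and 0.2 g (carboxymethyl)cellulose per 100 mL. Mice were followed for 14 days for acute toxicity.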

Row | SMILES | No. of dead mice
4 | Nc1ncnc2c1ncn2[C@@H]1O[C@H](CO)[C@@H](O)[C@@H]1O [VIDARABINE] | 0

system: Vero; experiment: Antiviral activity was measured against Parainfluenza virus-3 in african green monkey kidney (Vero B) cells.; type: functional; settings: Chlorocebus sabaeus
Outline: (§4)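 Inhibition of virus-induced cytopathogenicity scored in cell culture monolayers. Test compounds dissolved in growth medium at 100, 10, or 1 μg/mL or less.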

Row | SMILES | MCC [µg/mL]
5 | Nc1ncnc2c1ncn2[C@@H]1O[C@H](CO)[C@@H](O)[C@@H]1O [VIDARABINE] | 150

system: WI-38; experiment: Concentration required for microscopically detectable alteration of the normal cell morphology in Wi-38 cells.; type: functional; settings: Homo sapiens; outline: as §1

Row | SMILES | MCC [µg/mL]
6 | Nc1ncnc2c1ncn2[C@@H]1O[C@H](CO)[C@@H](O)[C@@H]1O [VIDARABINE] | ≥ 100

system: Mus musculus; experiment: Toxicity of compound against mice was determined at a concentration of 2000 mg/kg; type: organism-based; set-up: dose 2000 mg/kg; settings: in vivo; outline: as §3

Row | SMILES | No. of dead mice
7 | Nc1ncnc2c1ncn2[C@@H]1O[C@H](CO)[C@@H](O)[C@@H]1O [VIDARABINE] | 0

system: WI-38; experiment: Antiviral activity was measured against Rhino virus-9 in human diploid (WI-38) cells.; type: functional; settings: not given; outline: as §4

Row | SMILES | MCC [µg/mL]
8 | Nc1ncnc2c1ncn2[C@@H]1O[C@H](CO)[C@@H](O)[C@@H]1O [VIDARABINE] | > 100

system: not listed separately; experiment: dose required to reduce primary rabbit kidney cell growth; type: functional; settings: Oryctolagus cuniculus, read-out: ID50 (the source's name); outline: as §2

Row | SMILES | IC50 [µg/mL]
9 | Nc1ncnc2c1ncn2[C@@H]1O[C@H](CO)[C@@H](O)[C@@H]1O [VIDARABINE] | 27 (≈ 101 µM)

system: not listed separately; experiment: Antiviral activity was measured against Herpes simplex virus (HSV-1 KOS) in rabbit kidney cells.; type: functional; settings: Oryctolagus cuniculus
Outline: (§5)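 Inhibition of virus-induced cytopathogenicity in cell culture. Compounds were dissolved in growth medium at 100, 10 or 1 μg/mL or less.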

Row | SMILES | MCC [µg/mL]
10 | Nc1ncnc2c1ncn2[C@@H]1O[C@H](CO)[C@@H](O)[C@@H]1O [VIDARABINE] | 20

system: Mus musculus; experiment: Toxicity of compound against mice was determined at a concentration of 750 mg/kg; type: organism-based; set-up: dose 750 mg/kg; settings: in vivo; outline: as §3

Row | SMILES | No. of dead mice
11 | Nc1ncnc2c1ncn2[C@@H]1O[C@H](CO)[C@@H](O)[C@@H]1O [VIDARABINE] | 0

system: Vero; experiment: Antiviral activity was measured against Reo virus-1 in african green monkey kidney (Vero B) cells.; type: functional; settings: Chlorocebus sabaeus; outline: as §4

Row | SMILES | MCC [µg/mL]
12 | Nc1ncnc2c1ncn2[C@@H]1O[C@H](CO)[C@@H](O)[C@@H]1O [VIDARABINE] | 150

system: not listed separately; experiment: Antiviral activity was measured against Herpes simplex virus (HSV-2 G) in rabbit kidney cells.; type: functional; settings: Oryctolagus cuniculus; outline: as §4

Row | SMILES | MCC [µg/mL]
13 | Nc1ncnc2c1ncn2[C@@H]1O[C@H](CO)[C@@H](O)[C@@H]1O [VIDARABINE] | 10

system: HeLa; experiment: Antiviral activity was measured against vesicular stomatitis virus in HeLa cells.; type: functional; settings: Homo sapiens; outline: as §5

Row | SMILES | MCC [µg/mL]
14 | Nc1ncnc2c1ncn2[C@@H]1O[C@H](CO)[C@@H](O)[C@@H]1O [VIDARABINE] | 150

system: not listed separately; experiment: Concentration required for microscopically detectable alteration of the normal cell morphology in PRK cells.; type: functional; settings: Oryctolagus cuniculus; outline: as §1

Row | SMILES | MCC [µg/mL]
15 | Nc1ncnc2c1ncn2[C@@H]1O[C@H](CO)[C@@H](O)[C@@H]1O [VIDARABINE] | ≥ 200

system: Mus musculus; experiment: Efficacy expressed as number of surviving mice infected with herpetic encephalitis at dose of 150 mg/kg; type: functional; settings: not given
Outline: (§6)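 Young mice (10 g) were inoculated intracerebrally with 0.03 mL of herpes simplex virus suspension containing ca. 4 CCID50. Compound was given at 75 or 150 mg/kg per day as two daily intraperitoneal injections for 4 days. Read-out was the number of surviving mice.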

Row | SMILES | Efficacy [mg/kg]
16 | Nc1ncnc2c1ncn2[C@@H]1O[C@H](CO)[C@@H](O)[C@@H]1O [VIDARABINE] | 0

system: WI-38; experiment: Antiviral activity was measured against Rhino virus-1A in human diploid (WI-38) cells.; type: functional; settings: not given; outline: as §4

Row | SMILES | MCC [µg/mL]
17 | Nc1ncnc2c1ncn2[C@@H]1O[C@H](CO)[C@@H](O)[C@@H]1O [VIDARABINE] | > 100

system: Vero; experiment: Antiviral activity was measured against forest virus in african green monkey kidney (Vero B) cells.; type: functional; settings: Chlorocebus sabaeus; outline: as §4

Row | SMILES | MCC [µg/mL]
18 | Nc1ncnc2c1ncn2[C@@H]1O[C@H](CO)[C@@H](O)[C@@H]1O [VIDARABINE] | > 100

organism: Mus musculus; experiment: Efficacy expressed as number of surviving mice infected with herpetic encephalitis at dose of 75 mg.kg; type: functional; settings: not given; outline: as §6

Row | SMILES | Efficacy [mg/kg]
19 | Nc1ncnc2c1ncn2[C@@H]1O[C@H](CO)[C@@H](O)[C@@H]1O [VIDARABINE] | 0

system: not listed separately; experiment: Antiviral activity was measured against Vesicular stomatitis virus in rabbit kidney cells.; type: functional; settings: Oryctolagus cuniculus; outline: as §5

Row | SMILES | MCC [µg/mL]
20 | Nc1ncnc2c1ncn2[C@@H]1O[C@H](CO)[C@@H](O)[C@@H]1O [VIDARABINE] | 70

system: Mus musculus; experiment: Toxicity of compound against mice was determined at a concentration of 1200 mg/kg; type: organism-based; set-up: dose 1200 mg/kg; settings: in vivo; outline: as §3

Row | SMILES | No. of dead mice
21 | Nc1ncnc2c1ncn2[C@@H]1O[C@H](CO)[C@@H](O)[C@@H]1O [VIDARABINE] | 0

system: HeLa; experiment: Concentration required for microscopically detectable alteration of the normal cell morphology in HeLa cells.; type: functional; settings: Homo sapiens; outline: as §1

Row | SMILES | MCC [µg/mL]
22 | Nc1ncnc2c1ncn2[C@@H]1O[C@H](CO)[C@@H](O)[C@@H]1O [VIDARABINE] | ≥ 200

system: Vero; experiment: Antiviral activity was measured against Sindbis virus in african green monkey kidney (Vero B) cells.; type: functional; settings: Chlorocebus sabaeus; outline: as §4

Row | SMILES | MCC [µg/mL]
23 | Nc1ncnc2c1ncn2[C@@H]1O[C@H](CO)[C@@H](O)[C@@H]1O [VIDARABINE] | > 100

system: Vero; experiment: Antiviral activity was measured against Coxsackie virus B4 in african green monkey kidney (Vero B) cells.; type: functional; settings: Chlorocebus sabaeus; outline: as §4

Row | SMILES | MCC [µg/mL]
24 | Nc1ncnc2c1ncn2[C@@H]1O[C@H](CO)[C@@H](O)[C@@H]1O [VIDARABINE] | > 100

system: not listed separately; experiment: Antiviral activity was measured against Vaccinia virus in rabbit kidney cells.; type: functional; settings: Oryctolagus cuniculus; outline: as §5

Row | SMILES | MCC [µg/mL]
25 | Nc1ncnc2c1ncn2[C@@H]1O[C@H](CO)[C@@H](O)[C@@H]1O [VIDARABINE] | 2

system: Mus musculus; experiment: Toxicity of compound against mice was determined at a concentration of 250 mg/kg; type: organism-based; set-up: dose 250 mg/kg; settings: in vivo; outline: as §3

Row | SMILES | No. of dead mice
26 | Nc1ncnc2c1ncn2[C@@H]1O[C@H](CO)[C@@H](O)[C@@H]1O [VIDARABINE] | 0

system: Mus musculus; experiment: Efficacy expressed as number of surviving mice infected with herpetic encephalitis at dose of 0 mg/kg; type: functional; settings: not given

Row | SMILES | Efficacy [mg/kg]
27 | Nc1ncnc2c1ncn2[C@@H]1O[C@H](CO)[C@@H](O)[C@@H]1O [VIDARABINE] | 0

system: not listed separately; experiment: Concentration required to reduce DNA synthesis in primary rabbit kidney cells using [3H-Methyl]-dThd incorporation; type: functional; settings: Oryctolagus cuniculus, read-out: ID50 (the source's name); outline: as §2

Row | SMILES | IC50 [µg/mL]
28 | Nc1ncnc2c1ncn2[C@@H]1O[C@H](CO)[C@@H](O)[C@@H]1O [VIDARABINE] | 31 (≈ 116 µM)

system: HeLa; experiment: Antiviral activity was measured against Coxsackie virus B4 in HeLa cells.; type: functional; settings: Homo sapiens; outline: as §5

Row | SMILES | MCC [µg/mL]
29 | Nc1ncnc2c1ncn2[C@@H]1O[C@H](CO)[C@@H](O)[C@@H]1O [VIDARABINE] | > 100
